These results are taken from ChEMBL document CHEMBL1153911 (Bioorg Med Chem Lett, 2009).

The species entered for experiment [1] is Homo sapiens. Put plainly: Selectivity ratio of Ki for delta opioid receptor to Ki for mu opioid receptor. The gist of the method: (§1)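 CHO cell membranes (50 µg) expressing cloned mu, delta or kappa opioid receptors, labelled with […] (mu), [3H]NTI (delta) or [3H]norBNI (kappa), with varying drug concentrations, 90 min at 30 °C. […] IC50 from Hill-plot linear regression, converted to Ki by Cheng-Prusoff.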

For experiment [2], the species on record is Homo sapiens. As to the kind of experiment: Selectivity ratio of Ki for kappa opioid receptor to Ki for mu opioid receptor. The gist of the method:
as §1

The target of experiment [3] is T1, Mu-type opioid receptor (Homo sapiens, UniProt P35372). Put plainly: […] activity against mu opioid receptor expressed in CHO cells assessed as stimulation [35S]GTPgammaS binding relative to DAMGO. The class given is functional, cell-based. Also on record: concentration or dose not given beside the values. The gist of the method:
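Membranes (10 µg) from the same receptor-expressing CHO cells incubated 30 min with 10 µM GDP, 0.1 nM [35S]GTPγS and varying drug concentrations. Nonspecific binding defined by 10 µM unlabelled GTPγS. Relative Emax and EC50 from nonlinear regression of concentration-effect curves.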
In general terms: GTPγS resists hydrolysis and so accumulates on activated G proteins.

Experiment [4] deals with Delta-type opioid receptor (Homo sapiens, UniProt P41143). As to the kind of experiment: Displacement of [3H]NTI from delta opioid receptor expressed in CHO cells. The class given is cell-based. The gist of the method: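 CHO cell membranes (50 µg) expressing cloned mu, delta or kappa opioid receptors, labelled with […] (mu), [3H]NTI (delta) or [3H]norBNI (kappa), with varying drug concentrations, 90 min at 30 °C. IC50 from Hill-plot linear regression, converted to Ki by Cheng-Prusoff.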

The target in experiment [5] is Kappa-type opioid receptor (Homo sapiens, UniProt P41145). As to the kind of experiment: Displacement of [3H]norBNI from kappa opioid receptor expressed in CHO cells. The experiment is classed as cell-based.
The target in experiment [6] is T1, Mu-type opioid receptor. As to the kind of experiment: Displacement of [3H]DAMGO from mu opioid receptor expressed in CHO cells. The experiment is classed as cell-based. On the technique in general: In a radioligand displacement assay an active substance lowers the binding of a labelled ligand.
In experiment [7] the target is T1, Mu-type opioid receptor. The settings on record: CHO.

The structures appear in SMILES notation. pKi: −log10 of the molar value.

T1 sequence (P35372 whole entry): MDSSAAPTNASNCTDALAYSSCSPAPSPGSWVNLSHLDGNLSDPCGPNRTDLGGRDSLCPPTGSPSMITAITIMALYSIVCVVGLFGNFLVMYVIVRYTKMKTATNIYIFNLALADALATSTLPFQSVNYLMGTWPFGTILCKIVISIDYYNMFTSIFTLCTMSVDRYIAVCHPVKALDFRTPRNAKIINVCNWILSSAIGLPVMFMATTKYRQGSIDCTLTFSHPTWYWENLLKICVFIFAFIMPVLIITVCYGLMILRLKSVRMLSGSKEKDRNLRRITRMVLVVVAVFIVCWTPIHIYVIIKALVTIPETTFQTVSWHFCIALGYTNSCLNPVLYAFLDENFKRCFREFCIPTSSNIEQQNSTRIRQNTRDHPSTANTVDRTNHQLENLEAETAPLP
Sequence of Delta-type opioid receptor (P41143 whole entry): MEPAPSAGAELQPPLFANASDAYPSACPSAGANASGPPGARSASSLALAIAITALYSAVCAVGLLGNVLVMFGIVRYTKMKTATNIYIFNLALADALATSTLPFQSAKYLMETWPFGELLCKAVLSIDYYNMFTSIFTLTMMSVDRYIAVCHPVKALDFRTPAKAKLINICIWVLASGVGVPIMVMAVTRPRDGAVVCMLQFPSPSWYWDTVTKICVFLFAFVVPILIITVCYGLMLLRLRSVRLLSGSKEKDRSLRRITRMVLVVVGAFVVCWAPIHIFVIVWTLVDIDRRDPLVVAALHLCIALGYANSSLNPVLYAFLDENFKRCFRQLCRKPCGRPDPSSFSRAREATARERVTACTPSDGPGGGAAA
Sequence of Kappa-type opioid receptor (P41145 whole entry): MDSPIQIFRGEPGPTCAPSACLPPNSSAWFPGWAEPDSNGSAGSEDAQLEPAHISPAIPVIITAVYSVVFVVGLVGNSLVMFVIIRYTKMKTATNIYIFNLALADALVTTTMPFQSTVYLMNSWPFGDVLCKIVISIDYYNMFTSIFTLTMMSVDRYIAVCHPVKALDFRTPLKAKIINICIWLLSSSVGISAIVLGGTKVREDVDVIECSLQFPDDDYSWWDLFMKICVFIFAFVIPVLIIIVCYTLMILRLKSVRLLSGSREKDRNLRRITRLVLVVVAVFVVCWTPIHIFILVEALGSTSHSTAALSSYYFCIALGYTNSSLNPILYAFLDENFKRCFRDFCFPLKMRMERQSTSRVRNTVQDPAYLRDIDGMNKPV

Consider `COc1cccc2c1[C@]13CCN(CC4CC4)[C@H](C2)[C@]1(OC)CCC(=O)C3`, for which the Ratio Ki in experiment [1] worked out at 40; in experiment [2] it was 45.

As for `O=C(O[C@@]12CCC(=O)[C@@H]3Oc4c(O)ccc5c4[C@@]31CCN(CC1CC1)[C@@H]2C5)c1cccnc1`, the Activity in experiment [3] was determined as 0%. Besides, the Ratio Ki worked out at 107 in experiment [1] and 30 in experiment [2].

As for `O=C(O[C@@]12CCC(=O)[C@@H]3Oc4c(O)ccc5c4[C@@]31CCN(CC1CC1)[C@@H]2C5)c1cc2ccccc2cn1`, in experiment [3], the Activity was found to be 0%. The Ratio Ki in experiment [1] and in experiment [2] was above 146 throughout.

Take `O=C(O[C@@]12CCC(=O)[C@@H]3Oc4c(O)ccc5c4[C@@]31CCN(CC1CC1)[C@@H]2C5)c1ccc2ccccc2c1`: the Activity in experiment [3] was 0%. Besides, the Ratio Ki in experiment [1] was 4; in experiment [2] it was below 1.

With `O=C(O[C@@]12CCC(=O)[C@@H]3Oc4c(O)ccc5c4[C@@]31CCN(CC1CC1)[C@@H]2C5)c1ccc2ccccc2n1`, in experiment [3], the Activity was determined as 0%. In addition, the figures for the Ratio Ki in experiment [1] and in experiment [2] were 16 and 47, respectively.

The term pKi denotes the negative decadic logarithm of the Ki, by convention in mol/L. On to `COC(=O)/C=C/C(=O)N[C@@H]1CC[C@@]2(O)[C@H]3Cc4ccc(O)c5c4[C@@]2(CCN3CC2CC2)[C@H]1O5`, for which the pKi in experiment [4] was 7.56; in experiment [5], 9.03; in experiment [6], 9.39. Besides, in experiment [3], the Activity stood at 0%.

Regarding `O=C(O[C@@]12CCC(=O)[C@@H]3Oc4c(O)ccc5c4[C@@]31CCN(CC1CC1)[C@@H]2C5)c1cnc2ccccc2c1`, the Activity in experiment [3] amounted to 22%. Further, the Ratio Ki in experiment [1] came to 304; in experiment [2], 55.

`C[C@@H](O)[C@H](NC(=O)[C@H](NC(=O)[C@@H](NC(=O)[C@H](CCCNC(=N)N)NC(=O)C(Cc1c[nH]c2ccccc12)NC(=O)[C@@H](Cc1ccc(O)cc1)NC(=O)[C@H](CS)NC(=O)[C@H](N)Cc1ccccc1)[C@@H](C)O)C(C)(C)S)C(=O)O` (stereo in doubt): the Activity in experiment [3] was found to be 0%. For the same compound, the Ratio Ki in experiment [1] was 713; in experiment [2], 501.

For the compound `O=C(O[C@@]12CCC(=O)[C@@H]3Oc4c(O)ccc5c4[C@@]31CCN(CC1CC1)[C@@H]2C5)c1ccccn1`, the Activity in experiment [3] came to 0%. Also, the Ke in experiment [7] was determined as 0.2 nM. Moreover, the Ratio Ki was 838 in experiment [1] and 182 in experiment [2].

As for `O=C(O[C@@]12CCC(=O)[C@@H]3Oc4c(O)ccc5c4[C@@]31CCN(CC1CC1)[C@@H]2C5)c1ccncc1`, the Activity in experiment [3] amounted to 0%. Further, the Ratio Ki in experiment [1] is 73; in experiment [2], 9.

With `O=C(O[C@@]12CCC(=O)[C@@H]3Oc4c(O)ccc5c4[C@@]31CCN(CC1CC1)[C@@H]2C5)c1ccccc1`, the Activity in experiment [3] worked out at 0%. The Ratio Ki in experiment [1] was above 81; in experiment [2] it was 5.
